Results reported in ChEMBL document CHEMBL1125570 (J Med Chem, 1992).

What was measured:
[1] = target: T1, 5-hydroxytryptamine receptor 2C (Rattus norvegicus, UniProt P08909); assay: Binding affinity against 5-hydroxytryptamine 1C receptor
T1 sequence (P08909 whole entry): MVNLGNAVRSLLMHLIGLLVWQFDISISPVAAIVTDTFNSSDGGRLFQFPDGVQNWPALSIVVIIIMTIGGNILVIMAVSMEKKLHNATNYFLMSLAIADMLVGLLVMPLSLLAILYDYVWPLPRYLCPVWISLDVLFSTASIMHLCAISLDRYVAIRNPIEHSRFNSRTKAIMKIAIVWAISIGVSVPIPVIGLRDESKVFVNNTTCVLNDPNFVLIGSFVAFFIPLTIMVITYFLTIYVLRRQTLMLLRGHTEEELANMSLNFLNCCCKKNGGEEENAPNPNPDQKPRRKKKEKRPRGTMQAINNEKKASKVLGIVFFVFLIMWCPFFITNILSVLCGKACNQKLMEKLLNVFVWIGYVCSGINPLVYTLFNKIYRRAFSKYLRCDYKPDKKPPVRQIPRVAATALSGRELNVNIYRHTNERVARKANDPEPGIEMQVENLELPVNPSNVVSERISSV

[2] = target: T2, Serotonin 2 (5-HT2) receptor (Rattus norvegicus, UniProt P30994+P08909+P14842); assay: Binding affinity against 5-Hydroxy tryptamine 2 (5-hydroxytryptamine 2)receptor; assay type: protein assay
[3] = target: T1, 5-hydroxytryptamine receptor 2C; assay: Binding affinity against 5-hydroxytryptamine 1C receptor in rat using [3H]mesulergine as radioligand
Method in brief: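 Rat frontal cortex homogenate (male Sprague-Dawley, 200–250 g), washed in 50 mM Tris·HCl, 0.5 mM EDTA, 10 mM MgCl2, pH 7.4, with 0.1% ascorbate and 10⁻⁵ M pargyline. 10 mg wet tissue, 1 nM [3H]mesulergine, 100 nM spiperone to block 5-HT2 sites, nonspecific binding with 1.0 μM mianserin. Incubated 15 min at 37 °C, triplicates, filtration. Ki from IC50 via Cheng–Prusoff.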

[4] = target: Serotonin 2 (5-HT2) receptor (Rattus norvegicus, UniProt P14842); assay: Binding affinity against 5-hydroxytryptamine 2 receptor in rat using [3H]ketanserin as radioligand
Method in brief: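 Male Sprague-Dawley rat (200–250 g) frontal cortex membranes in 50 mM Tris·HCl/0.5 mM EDTA/10 mM MgCl2, pH 7.4, plus 0.1% ascorbate and 10⁻⁵ M pargyline. Nonspecific binding defined by 1.0 μM cinanserin. Run in triplicate, 15 min at 37 °C, then filtration. Ki = IC50/(1 + D*/KD*).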

[5] = target: T3, Serotonin 2 (5-HT2) receptor (Rattus norvegicus) (UniProt P30994+P08909+P14842); assay: Selectivity ratio for 5-HT1C compared to 5-HT2 receptors.; assay type: protein assay
Method in brief: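 Ratio of 5-HT1C Ki over 5-HT2 Ki. Both come from rat frontal cortex competition assays run in triplicate for 15 min at 37 °C. The 5-HT1C assay used 1 nM [3H]mesulergine with 100 nM spiperone present. […] Ki values were derived from IC50 by Cheng–Prusoff.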

[6] = target: T2, Serotonin 2 (5-HT2) receptor; assay: Inhibitory activity against 5-hydroxytryptamine 2 receptor; assay type: protein assay
Method in brief: (§1)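 Male Sprague-Dawley rat (200–250 g) frontal cortex membranes in 50 mM Tris·HCl/0.5 mM EDTA/10 mM MgCl2, pH 7.4, plus 0.1% ascorbate and 10⁻⁵ M pargyline. […] Nonspecific binding defined by 1.0 μM cinanserin. Run in triplicate, 15 min at 37 °C, then filtration. Ki = IC50/(1 + D*/KD*).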

[7] = target: T2, Serotonin 2 (5-HT2) receptor; assay: Inhibitory constant against 5-hydroxytryptamine 2 receptor; assay type: protein assay; method in brief: as §1
[8] = target: T3, Serotonin 2 (5-HT2) receptor (Rattus norvegicus); assay: Selectivity for 5-HT1C and 5-HT2 receptors, ratio of Ki; assay type: protein assay
Method in brief: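 Both come from rat frontal cortex competition assays run in triplicate for 15 min at 37 °C. The 5-HT1C assay used 1 nM [3H]mesulergine with 100 nM spiperone present. Ki values were derived from IC50 by Cheng–Prusoff.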

T3 sequence (P14842 whole entry, looked up, one chain of several): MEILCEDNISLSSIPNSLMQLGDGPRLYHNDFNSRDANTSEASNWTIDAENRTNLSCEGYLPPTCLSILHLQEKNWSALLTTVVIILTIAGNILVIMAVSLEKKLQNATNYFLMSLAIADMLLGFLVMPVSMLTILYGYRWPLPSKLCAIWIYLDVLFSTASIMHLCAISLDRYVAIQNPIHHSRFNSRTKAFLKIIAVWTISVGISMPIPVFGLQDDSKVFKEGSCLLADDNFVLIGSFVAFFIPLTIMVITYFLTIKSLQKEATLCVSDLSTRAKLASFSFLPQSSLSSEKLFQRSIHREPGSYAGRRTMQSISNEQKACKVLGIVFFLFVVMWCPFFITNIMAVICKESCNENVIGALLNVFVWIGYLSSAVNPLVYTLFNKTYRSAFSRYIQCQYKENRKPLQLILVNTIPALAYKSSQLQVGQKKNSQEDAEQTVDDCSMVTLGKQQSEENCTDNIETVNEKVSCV
T3 sequence (P30994 whole entry, looked up, one chain of several): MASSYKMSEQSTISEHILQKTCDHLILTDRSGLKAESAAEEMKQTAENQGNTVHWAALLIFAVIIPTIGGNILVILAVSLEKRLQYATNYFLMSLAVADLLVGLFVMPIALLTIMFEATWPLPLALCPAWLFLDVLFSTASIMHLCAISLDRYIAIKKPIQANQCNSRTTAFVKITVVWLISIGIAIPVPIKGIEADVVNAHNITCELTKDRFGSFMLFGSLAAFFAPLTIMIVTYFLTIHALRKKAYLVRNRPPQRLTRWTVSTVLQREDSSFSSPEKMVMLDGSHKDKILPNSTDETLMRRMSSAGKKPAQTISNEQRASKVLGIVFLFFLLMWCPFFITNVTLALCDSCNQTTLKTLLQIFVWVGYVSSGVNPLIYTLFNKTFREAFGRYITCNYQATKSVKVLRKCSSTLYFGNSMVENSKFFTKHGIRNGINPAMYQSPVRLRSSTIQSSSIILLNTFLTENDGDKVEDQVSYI

SMILES | Ki [3] | Ki [4] | Ratio [5] | other results
c1ccc(CC2CCNCC2)cc1 | – | – | – | Ki [1]: > 10000 nM; Ki [2]: > 10000 nM
CCN1CCC(C(O)c2ccc(F)cc2)CC1.O=C(O)/C=C\C(=O)O (configuration not stated) | > 10000 nM | > 10000 nM | – | –
O=C(c1ccc(F)cc1)C1CCN(CCn2c(=O)[nH]c3ccccc3c2=O)CC1 [KETANSERIN] | 50 nM | – | – | –
O=C(O)/C=C\C(=O)O.O=c1[nH]c2ccccc2c(=O)n1CCN1CCC(Cc2ccccc2)CC1 | 970 nM | 32 nM | 30 | –
O=C(O)/C=C\C(=O)O.O=c1[nH]c2ccccc2c(=O)n1CCNCCCCc1ccccc1 | > 10000 nM | 180 nM | > 50 | –
O=C(NCCN1CCC(C(=O)c2ccc(F)cc2)CC1)c1ccccc1.O=C(O)C(=O)O | 1610 nM | 16 nM | 100 | –
O=C(O)C(=O)O.O=C(c1ccc(F)cc1)C1CCN(CCCCCc2ccccc2)CC1 | 420 nM | 10 nM | 40 | –
O=C(c1ccccc1)C1CCNCC1 | > 10000 nM | 3320 nM | > 3 | –
CN(C)CCn1c(=O)[nH]c2ccccc2c1=O | > 10000 nM | > 10000 nM | – | –
O=C(O)C(=O)O.O=C(c1ccc(F)cc1)C1CCN(CCCc2ccccc2)CC1 | 940 nM | 16 nM | 60 | –
Cl.O=C(CCCN1CCC(C(=O)c2ccc(F)cc2)CC1)c1ccccc1 | 350 nM | 6.5 nM | 50 | –
O=C1NCCN1CCN1CCN(C2CC(c3ccc(F)cc3)c3ccccc32)CC1 (configuration not stated) | – | – | – | IC50 [6]: 3.4 nM
CN1CCN(CCn2c(=O)[nH]c3ccccc3c2=O)CC1.Cl.Cl | > 10000 nM | > 10000 nM | – | –
CN1CCN(C(=O)c2ccccc2)CC1 | > 10000 nM | > 10000 nM | – | –
O=C(O)C(=O)O.O=c1[nH]c2ccccc2c(=O)n1CCN1CCC(Cc2ccc(F)cc2)CC1 | 200 nM | 12 nM | 17 | –
O=C(O)C(=O)O.O=C(c1ccc(F)cc1)C1CCN(CCCCc2ccccc2)CC1 | 620 nM | 5.3 nM | 120 | –
OC(c1ccccc1)C1CCN(CCc2ccccc2)CC1 (configuration not stated) [GLEMANSERIN] | – | – | – | Ki [7]: 12.5 nM
O=C(O)/C=C\C(=O)O.O=c1[nH]c2ccccc2c(=O)n1CCNCCCc1ccccc1 | > 10000 nM | 660 nM | > 10 | –

SMILES | Ki [3] | Ki [4] | Ratio [5] | other results
OC(c1ccccc1)C1CCN(CCc2ccc(F)cc2)CC1 (configuration not stated) | – | – | – | IC50 [6]: 0.9 nM
CCN1CCC(C(=O)c2ccc(F)cc2)CC1 | 3160 nM | 260 nM | 12 | –
O=C(c1ccccc1)N1CCNCC1 | > 10000 nM | > 10000 nM | – | –
O=C(c1ccc(F)cc1)C1CCNCC1 | 1100 nM | 430 nM | 2 | –
CN(CCCc1ccccc1)CCn1c(=O)[nH]c2ccccc2c1=O.O=C(O)C(=O)O | 1390 nM | 640 nM | 2 | –
O=C(O)C(=O)O.O=C(c1ccc(F)cc1)C1CCN(CCc2ccccc2)CC1 | 145 nM | 8.5 nM | 15 | –
CN1CCC(Cc2ccccc2)CC1.Cl | – | – | – | Ki [1]: > 10000 nM; Ki [2]: 3870 nM; Ki ratio [8]: > 2
O=C(O)/C=C\C(=O)O.O=C(c1ccccc1)C1CCN(CCn2c(=O)[nH]c3ccccc3c2=O)CC1 | 760 nM | 6.5 nM | 115 | –
O=C(O)C(=O)O.O=c1[nH]c2ccccc2c(=O)n1CCN1CCC(C(O)c2ccccc2)CC1 (configuration not stated) | > 10000 nM | 655 nM | > 15 | –
Cl.NCCn1c(=O)[nH]c2ccccc2c1=O | > 10000 nM | > 10000 nM | – | –
O=C(O)C(=O)O.O=C(c1ccc(F)cc1)C1CCN(Cc2ccccc2)CC1 | 3000 nM | 25 nM | 120 | –
CN1CCN(C(=O)c2ccc(F)cc2)CC1 | > 10000 nM | > 10000 nM | – | –
CN1CCC(C(=O)c2ccc(F)cc2)CC1 | 1510 nM | 125 nM | 12 | –
CN1CCN(C2CC(c3ccc(F)cc3)c3ccccc32)CC1 (single isomer, unassigned; (+)) | – | – | – | IC50 [6]: 4.9 nM
c1ccc(CN2CCNCC2)cc1 | > 10000 nM | > 10000 nM | – | –
CN1CCN(Cc2ccc(F)cc2)CC1.Cl.Cl | > 10000 nM | > 10000 nM | – | –
Cl.O=c1[nH]c2ccccc2c(=O)n1CCN1CCCCC1 | > 10000 nM | > 10000 nM | – | –
O=C(NCCN1CCC(C(=O)c2ccc(F)cc2)CC1)Nc1ccccc1.O=C(O)C(=O)O | 200 nM | 4.3 nM | 50 | –
